Each block holds one compound with its values, some of them ahead of it.
Assays:
[1] = target: Serine/threonine-protein kinase B-raf (Homo sapiens) (UniProt P15056); assay: Inhibition of human recombinant BRAF at 500 nM in presence of ATP by radiometric assay relative to control
In short: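 Part of a radiometric in vitro activity panel of 327 recombinant human kinases. Each kinase was tested in duplicate at one inhibitor concentration. Activity remaining was expressed as a percentage of the vehicle control, and percent inhibition was taken as 100 minus that value.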

[2] = target: Serine/threonine-protein kinase MARK2 (Homo sapiens) (UniProt Q7KZI7); assay: Inhibition of human recombinant MARK2 at 500 nM related to control ULK1
[3] = target: Fibroblast growth factor receptor 2 (Homo sapiens) (UniProt P21802); assay: Inhibition of human recombinant FGFR2 at 500 nM related to control ULK1
[4] = target: Maternal embryonic leucine zipper kinase (Homo sapiens) (UniProt Q14680); assay: Inhibition of human recombinant MELK at 500 nM in presence of ATP by radiometric assay relative to control
[5] = target: Mitogen-activated protein kinase 10 (Homo sapiens) (UniProt P53779); assay: Inhibition of human recombinant JNK3 at 500 nM related to control ULK1
[6] = target: Wee1-like protein kinase 2 (Homo sapiens) (UniProt P0C1S8); assay: Inhibition of human recombinant Wee1B at 40 nM in presence of ATP by radiometric assay relative to control
[7] = target: T1, Tyrosine-protein kinase ITK/TSK (Homo sapiens) (UniProt Q08881); assay: Inhibition of human recombinant ITK at 40 nM in presence of ATP by radiometric assay relative to control
T1 sequence (whole entry): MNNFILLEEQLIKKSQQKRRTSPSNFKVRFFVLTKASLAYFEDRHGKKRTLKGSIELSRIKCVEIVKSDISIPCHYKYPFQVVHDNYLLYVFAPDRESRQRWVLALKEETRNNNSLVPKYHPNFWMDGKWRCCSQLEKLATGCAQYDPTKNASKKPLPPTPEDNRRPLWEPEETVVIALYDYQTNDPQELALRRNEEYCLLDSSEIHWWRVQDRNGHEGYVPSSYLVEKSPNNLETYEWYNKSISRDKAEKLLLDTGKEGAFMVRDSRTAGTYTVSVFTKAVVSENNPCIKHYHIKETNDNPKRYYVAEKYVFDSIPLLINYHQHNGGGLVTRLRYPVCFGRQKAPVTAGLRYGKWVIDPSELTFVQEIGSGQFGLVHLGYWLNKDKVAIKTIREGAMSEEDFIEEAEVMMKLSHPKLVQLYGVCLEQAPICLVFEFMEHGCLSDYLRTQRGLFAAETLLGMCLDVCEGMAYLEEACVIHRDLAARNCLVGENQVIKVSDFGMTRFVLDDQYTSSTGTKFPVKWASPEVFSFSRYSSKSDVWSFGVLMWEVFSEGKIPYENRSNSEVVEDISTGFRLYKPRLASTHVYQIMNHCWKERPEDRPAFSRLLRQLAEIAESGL

[8] = target: PAS domain-containing serine/threonine-protein kinase (Homo sapiens) (UniProt Q96RG2); assay: Inhibition of human recombinant PASK at 40 nM related to control ULK1
[9] = target: T2, Serine/threonine-protein kinase PLK4 (Homo sapiens) (UniProt O00444); assay: Inhibition of human recombinant PLK4 at 15 nM in presence of ATP by radiometric assay relative to control
T2 sequence (whole entry): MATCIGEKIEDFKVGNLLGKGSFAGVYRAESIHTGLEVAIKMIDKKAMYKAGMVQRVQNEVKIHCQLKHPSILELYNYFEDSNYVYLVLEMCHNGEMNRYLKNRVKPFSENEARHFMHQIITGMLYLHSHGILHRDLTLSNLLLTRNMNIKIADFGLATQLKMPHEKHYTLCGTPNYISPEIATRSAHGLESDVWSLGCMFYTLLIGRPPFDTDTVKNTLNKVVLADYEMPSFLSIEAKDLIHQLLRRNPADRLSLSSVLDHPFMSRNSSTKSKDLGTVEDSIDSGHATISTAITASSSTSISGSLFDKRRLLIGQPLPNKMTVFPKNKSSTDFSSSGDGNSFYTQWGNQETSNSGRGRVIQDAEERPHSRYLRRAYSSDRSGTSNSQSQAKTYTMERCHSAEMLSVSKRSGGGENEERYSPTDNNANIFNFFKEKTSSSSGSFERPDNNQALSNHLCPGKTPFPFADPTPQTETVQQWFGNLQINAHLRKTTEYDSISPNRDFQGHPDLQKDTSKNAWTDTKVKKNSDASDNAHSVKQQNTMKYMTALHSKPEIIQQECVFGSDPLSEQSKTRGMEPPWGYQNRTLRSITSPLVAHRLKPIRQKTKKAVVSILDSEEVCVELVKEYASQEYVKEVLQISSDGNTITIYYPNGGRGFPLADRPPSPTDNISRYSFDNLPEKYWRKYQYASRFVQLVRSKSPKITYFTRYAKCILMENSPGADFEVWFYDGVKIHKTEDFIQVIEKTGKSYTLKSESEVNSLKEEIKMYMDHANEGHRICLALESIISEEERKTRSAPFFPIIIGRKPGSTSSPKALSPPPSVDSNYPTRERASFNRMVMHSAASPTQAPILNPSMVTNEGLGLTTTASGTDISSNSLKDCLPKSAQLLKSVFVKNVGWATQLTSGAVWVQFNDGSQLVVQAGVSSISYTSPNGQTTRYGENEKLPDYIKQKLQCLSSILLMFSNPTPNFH

[10] = target: T3, Serine/threonine-protein kinase TBK1 (Homo sapiens) (UniProt Q9UHD2); assay: Inhibition of human recombinant TBK1 at 15 nM in presence of ATP by radiometric assay relative to control
T3 sequence (whole entry): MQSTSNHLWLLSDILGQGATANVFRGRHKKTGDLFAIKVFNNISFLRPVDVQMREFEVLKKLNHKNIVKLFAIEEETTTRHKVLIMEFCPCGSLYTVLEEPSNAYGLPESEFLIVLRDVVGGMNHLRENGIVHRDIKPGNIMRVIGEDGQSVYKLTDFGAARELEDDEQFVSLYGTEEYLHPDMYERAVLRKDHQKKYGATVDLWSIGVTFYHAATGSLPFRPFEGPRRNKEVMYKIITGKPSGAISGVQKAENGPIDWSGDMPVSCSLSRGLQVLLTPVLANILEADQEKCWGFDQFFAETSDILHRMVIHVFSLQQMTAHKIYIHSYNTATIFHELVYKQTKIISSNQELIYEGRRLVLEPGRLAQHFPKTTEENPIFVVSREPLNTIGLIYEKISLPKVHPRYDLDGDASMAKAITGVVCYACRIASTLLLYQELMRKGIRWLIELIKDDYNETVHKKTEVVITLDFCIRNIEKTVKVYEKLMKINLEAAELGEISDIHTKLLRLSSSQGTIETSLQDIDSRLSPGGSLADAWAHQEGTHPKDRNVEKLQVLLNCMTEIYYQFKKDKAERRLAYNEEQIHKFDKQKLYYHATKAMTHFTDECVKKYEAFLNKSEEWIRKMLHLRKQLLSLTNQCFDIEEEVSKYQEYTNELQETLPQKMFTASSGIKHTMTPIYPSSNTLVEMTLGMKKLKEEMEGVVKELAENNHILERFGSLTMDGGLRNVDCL

Chain of Serine/threonine-protein kinase B-raf (Homo sapiens) (P15056 whole entry): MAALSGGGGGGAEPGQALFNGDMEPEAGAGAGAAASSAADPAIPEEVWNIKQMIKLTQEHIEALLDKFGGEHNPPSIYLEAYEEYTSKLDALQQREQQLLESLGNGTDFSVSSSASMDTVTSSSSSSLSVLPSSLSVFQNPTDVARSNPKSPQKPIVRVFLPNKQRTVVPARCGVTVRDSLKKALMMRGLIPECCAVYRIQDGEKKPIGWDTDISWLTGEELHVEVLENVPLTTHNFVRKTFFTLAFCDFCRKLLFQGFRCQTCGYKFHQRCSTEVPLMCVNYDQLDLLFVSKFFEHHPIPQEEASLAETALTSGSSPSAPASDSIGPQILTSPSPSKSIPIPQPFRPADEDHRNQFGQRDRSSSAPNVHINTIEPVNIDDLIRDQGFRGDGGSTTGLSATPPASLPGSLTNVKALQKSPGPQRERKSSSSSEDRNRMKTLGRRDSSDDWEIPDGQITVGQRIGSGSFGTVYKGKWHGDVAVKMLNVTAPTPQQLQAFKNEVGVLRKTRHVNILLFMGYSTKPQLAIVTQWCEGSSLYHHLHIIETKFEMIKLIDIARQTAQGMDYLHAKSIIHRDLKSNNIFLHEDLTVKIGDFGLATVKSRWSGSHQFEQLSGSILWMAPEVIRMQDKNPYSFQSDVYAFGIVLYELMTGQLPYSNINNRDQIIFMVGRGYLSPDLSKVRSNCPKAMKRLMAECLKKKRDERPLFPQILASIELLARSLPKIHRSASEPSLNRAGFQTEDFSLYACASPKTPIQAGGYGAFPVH
Chain of Mitogen-activated protein kinase 10 (Homo sapiens) (P53779 whole entry): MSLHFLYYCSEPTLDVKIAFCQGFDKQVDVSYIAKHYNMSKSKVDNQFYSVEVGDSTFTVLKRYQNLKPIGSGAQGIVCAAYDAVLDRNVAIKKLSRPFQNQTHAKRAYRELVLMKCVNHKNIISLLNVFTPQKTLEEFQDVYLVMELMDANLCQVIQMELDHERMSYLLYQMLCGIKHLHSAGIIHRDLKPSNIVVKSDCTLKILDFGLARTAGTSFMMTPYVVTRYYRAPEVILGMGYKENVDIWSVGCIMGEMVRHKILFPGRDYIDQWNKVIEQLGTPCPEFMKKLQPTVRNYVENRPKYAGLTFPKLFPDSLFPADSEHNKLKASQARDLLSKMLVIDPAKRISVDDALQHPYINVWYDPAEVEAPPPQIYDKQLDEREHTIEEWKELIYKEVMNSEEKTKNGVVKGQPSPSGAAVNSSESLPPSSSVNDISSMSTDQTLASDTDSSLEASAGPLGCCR
Chain of Maternal embryonic leucine zipper kinase (Homo sapiens) (Q14680 whole entry, looked up): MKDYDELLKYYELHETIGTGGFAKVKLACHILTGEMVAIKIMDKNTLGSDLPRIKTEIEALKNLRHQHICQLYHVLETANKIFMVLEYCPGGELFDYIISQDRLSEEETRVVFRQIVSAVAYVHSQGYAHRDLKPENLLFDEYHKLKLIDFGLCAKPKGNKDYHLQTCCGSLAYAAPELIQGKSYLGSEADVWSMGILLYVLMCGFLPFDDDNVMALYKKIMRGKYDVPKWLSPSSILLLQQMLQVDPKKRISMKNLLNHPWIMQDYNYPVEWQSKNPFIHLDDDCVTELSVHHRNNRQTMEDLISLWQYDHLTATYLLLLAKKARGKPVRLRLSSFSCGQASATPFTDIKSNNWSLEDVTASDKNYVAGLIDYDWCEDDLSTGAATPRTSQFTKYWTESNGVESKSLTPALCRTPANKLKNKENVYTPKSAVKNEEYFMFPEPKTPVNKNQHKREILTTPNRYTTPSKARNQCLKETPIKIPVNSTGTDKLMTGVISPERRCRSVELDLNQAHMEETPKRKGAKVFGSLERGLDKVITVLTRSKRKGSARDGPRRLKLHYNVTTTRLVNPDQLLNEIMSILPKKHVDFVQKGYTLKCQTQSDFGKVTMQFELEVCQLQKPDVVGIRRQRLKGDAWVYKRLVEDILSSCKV
Chain of Fibroblast growth factor receptor 2 (Homo sapiens) (P21802 22-821 limits assumed): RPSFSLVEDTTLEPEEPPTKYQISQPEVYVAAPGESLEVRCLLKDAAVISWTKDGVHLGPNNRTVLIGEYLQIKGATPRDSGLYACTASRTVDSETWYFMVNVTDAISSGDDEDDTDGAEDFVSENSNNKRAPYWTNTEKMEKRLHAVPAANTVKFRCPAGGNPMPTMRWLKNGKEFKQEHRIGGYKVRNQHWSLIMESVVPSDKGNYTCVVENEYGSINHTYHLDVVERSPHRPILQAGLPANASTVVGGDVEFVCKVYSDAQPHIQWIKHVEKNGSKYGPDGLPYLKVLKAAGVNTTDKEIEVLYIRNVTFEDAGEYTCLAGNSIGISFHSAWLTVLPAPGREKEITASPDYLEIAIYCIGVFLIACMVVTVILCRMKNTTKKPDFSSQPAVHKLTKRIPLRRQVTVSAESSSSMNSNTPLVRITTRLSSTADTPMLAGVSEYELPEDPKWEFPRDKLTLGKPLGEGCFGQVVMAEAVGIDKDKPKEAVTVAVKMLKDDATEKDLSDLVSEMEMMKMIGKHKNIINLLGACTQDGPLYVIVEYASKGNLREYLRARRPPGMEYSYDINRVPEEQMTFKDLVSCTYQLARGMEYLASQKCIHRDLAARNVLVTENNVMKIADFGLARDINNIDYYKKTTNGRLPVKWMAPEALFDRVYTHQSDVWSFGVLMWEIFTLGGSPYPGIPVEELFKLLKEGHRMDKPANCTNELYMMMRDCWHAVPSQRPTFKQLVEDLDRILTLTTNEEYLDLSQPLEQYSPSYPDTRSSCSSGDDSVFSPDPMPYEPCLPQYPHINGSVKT
Chain of Serine/threonine-protein kinase MARK2 (Homo sapiens) (Q7KZI7 whole entry): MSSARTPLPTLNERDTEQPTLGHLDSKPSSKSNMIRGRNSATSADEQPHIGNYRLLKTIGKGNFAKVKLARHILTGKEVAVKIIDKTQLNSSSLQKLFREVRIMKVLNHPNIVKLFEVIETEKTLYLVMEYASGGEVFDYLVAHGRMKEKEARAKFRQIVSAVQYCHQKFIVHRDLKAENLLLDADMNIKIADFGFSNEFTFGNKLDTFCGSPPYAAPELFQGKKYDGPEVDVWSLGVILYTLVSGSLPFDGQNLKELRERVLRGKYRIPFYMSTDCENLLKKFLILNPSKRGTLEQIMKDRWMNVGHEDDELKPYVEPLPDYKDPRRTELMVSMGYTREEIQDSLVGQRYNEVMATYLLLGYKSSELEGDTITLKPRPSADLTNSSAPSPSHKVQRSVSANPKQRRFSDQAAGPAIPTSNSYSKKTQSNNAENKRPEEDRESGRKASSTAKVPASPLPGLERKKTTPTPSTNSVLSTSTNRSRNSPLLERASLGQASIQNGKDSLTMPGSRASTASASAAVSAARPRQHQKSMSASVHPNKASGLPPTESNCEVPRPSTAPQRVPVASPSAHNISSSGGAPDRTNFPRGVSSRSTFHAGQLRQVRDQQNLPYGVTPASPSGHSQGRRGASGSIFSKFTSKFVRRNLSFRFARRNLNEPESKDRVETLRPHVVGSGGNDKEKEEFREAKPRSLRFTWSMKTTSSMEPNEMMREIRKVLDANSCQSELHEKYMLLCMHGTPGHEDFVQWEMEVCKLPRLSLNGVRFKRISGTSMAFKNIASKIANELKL
Chain of Wee1-like protein kinase 2 (Homo sapiens) (P0C1S8 whole entry, looked up): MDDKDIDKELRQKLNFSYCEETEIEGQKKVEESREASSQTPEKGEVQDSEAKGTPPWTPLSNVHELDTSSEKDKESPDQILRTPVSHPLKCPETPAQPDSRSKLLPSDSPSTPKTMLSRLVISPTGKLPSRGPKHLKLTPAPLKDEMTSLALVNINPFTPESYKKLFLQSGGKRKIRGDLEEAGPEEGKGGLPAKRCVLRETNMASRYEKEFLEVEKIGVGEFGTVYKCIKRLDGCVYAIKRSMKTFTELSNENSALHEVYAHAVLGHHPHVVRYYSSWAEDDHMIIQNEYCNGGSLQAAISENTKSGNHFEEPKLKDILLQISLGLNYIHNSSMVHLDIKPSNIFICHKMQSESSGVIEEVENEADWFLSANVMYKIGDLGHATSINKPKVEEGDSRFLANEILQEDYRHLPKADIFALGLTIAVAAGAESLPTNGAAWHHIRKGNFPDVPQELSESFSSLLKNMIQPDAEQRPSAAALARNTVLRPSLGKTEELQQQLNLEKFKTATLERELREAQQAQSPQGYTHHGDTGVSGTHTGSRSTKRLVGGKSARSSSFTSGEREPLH

inhibition [1]: 8% | fold change (FC) [2]: 0.68 | fold change (FC) [3]: 0.28 | inhibition [4]: 0% | fold change (FC) [5]: 0.04
Structure (SMILES): CNC(=O)c1ccccc1Oc1nc(Nc2cc(OC)c(OC)c(OC)c2)ncc1Br

inhibition [6]: 0% | inhibition [7]: 0% | fold change (FC) [8]: 0.16
Structure (SMILES): O=C(N[C@@H](C1CC1)C(F)(F)F)c1cc(-c2cnn3cc(-c4ccc(F)cc4)cnc23)cs1

inhibition [9]: 31% | inhibition [10]: 79%
Structure (SMILES): CC(C)[C@H](NC(=O)c1cc(-c2cnn3cc(-c4ccc(OCCN5CCCCC5)cc4)cnc23)cs1)C(F)(F)F
